This note sets out measurements from ChEMBL document CHEMBL4622950, “The synthesis and antituberculosis activity of 5-alkynyl uracil derivatives” (Bioorg Med Chem Lett, 2020).

In brackets after ≈: the same amount, converted by molar mass.

The subject of test [1] is Mycobacterium tuberculosis. As to the kind of experiment: Antitubercular activity against Mycobacterium bovis BCG assessed as bacterial growth inhibition at 10 ug/ml by MABA relative to control. As to conditions: variant bovis BCG, read-out: GI. It counts as functional. In general terms: The colour change of resazurin is a common sign of viable cells or microbes.
Test [2] relates to Mycobacterium tuberculosis. As to the kind of experiment: Antitubercular activity against Mycobacterium bovis BCG assessed as bacterial growth inhibition at 50 to 100 ug/ml by MABA relative to control. It counts as functional, variant bovis BCG.
For test [3], the system named is Mycobacterium tuberculosis. Description: Antitubercular activity against Mycobacterium bovis BCG assessed as bacterial growth inhibition by alamar blue staining based assay. It counts as functional. The conditions noted are these: variant bovis BCG. A digest of the protocol: (§1)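 Whole-cell growth inhibition of Mycobacterium bovis and M. tuberculosis H37Ra, read quantitatively by Microplate Alamar Blue Assay (alamar blue reagent). Compounds were tested across 1 to 100 µg/ml. Activity was expressed as MIC50 (µg/ml) from this concentration series.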

Test [4] concerns Mycobacterium tuberculosis. Description: Antitubercular activity against Mycobacterium bovis BCG assessed as bacterial growth inhibition at 1 to 5 ug/ml by MABA relative to control. It counts as functional, variant bovis BCG.
The test system of test [5] is Mycobacterium tuberculosis. As to the kind of experiment: Antitubercular activity against Mycobacterium bovis BCG assessed as bacterial growth inhibition at 100 ug/ml by MABA relative to control. It counts as functional. As to conditions: variant bovis BCG, read-out: GI.
The subject of test [6] is Mycobacterium tuberculosis. Description: Antitubercular activity against Mycobacterium bovis BCG assessed as bacterial growth inhibition at 50 ug/ml by MABA relative to control. It counts as functional. The conditions noted are these: variant bovis BCG, read-out: GI.
The test system of test [7] is Mycobacterium tuberculosis. As to the kind of experiment: Antitubercular activity against Mycobacterium bovis BCG assessed as bacterial growth inhibition at 5 ug/ml by MABA relative to control. It counts as functional. As to conditions: variant bovis BCG, read-out: GI.
Test [8] deals with Mycobacterium tuberculosis. Description: Antitubercular activity against Mycobacterium bovis BCG assessed as bacterial growth inhibition at 1 ug/ml by MABA relative to control. Format: functional. As to conditions: variant bovis BCG, read-out: GI.
Test [9] relates to Mycobacterium tuberculosis. As to the kind of experiment: Antitubercular activity against Mycobacterium bovis BCG assessed as bacterial growth inhibition at 25 ug/ml by MABA relative to control. Format: functional. As to conditions: variant bovis BCG, read-out: GI.
The subject of test [10] is Mycobacterium tuberculosis. As to the kind of experiment: Antitubercular activity against Mycobacterium bovis BCG assessed as bacterial growth inhibition by MABA relative to control. Format: functional, variant bovis BCG. In short, it runs like this:
as §1

Test [11] relates to Mycobacterium tuberculosis. As to the kind of experiment: Antitubercular activity against Mycobacterium bovis BCG assessed as bacterial growth inhibition at 10 to 50 ug/ml by MABA relative to control. It counts as functional, variant bovis BCG.

As usually defined, the MIC50 is the lowest concentration that inhibits either 50% of growth or 50% of the strains tested, depending on the study. Turning to `O=c1[nH]cc(C#Cc2ccccc2)c(=O)[nH]1`, the inhibition of growth at 10 µg/mL in [1] stood at 40%. The “growth inhibition (GI)” value in [2] stood at 90%. The MIC50 in test [3] stood at 17.4 µg/mL (≈ 82 µM).
With `O=c1[nH]c(=O)n([C@@H]2O[C@H](CO)[C@@H](O)[C@H]2O)cc1C#CC(O)c1ccccc1` (stereo partly drawn), the “growth inhibition (GI)” value in test [4] is recorded as 100%. The MIC50 in test [3] came out at 1.4 µg/mL (≈ 3.74 µM).
For `CCCCCCC#Cc1cn([C@@H]2O[C@H](CO)[C@@H](O)[C@H]2O)c(=O)[nH]c1=O`, in test [1], the inhibition of growth at 10 µg/mL was determined as 0%. In test [5], the inhibition of growth at 100 µg/mL was 60%. Further, the inhibition of growth at 50 µg/mL in [6] turned out to be 0%. The MIC50 in test [3] is less than 50 µg/mL.
In the case of `O=c1[nH]c(=O)n([C@@H]2O[C@H](CO)[C@@H](O)[C@H]2O)cc1C#CC1CC1`, in [4], the “growth inhibition (GI)” value worked out at 50%. The inhibition of growth at 100 µg/mL in test [5] was determined as 90%. The MIC50 in test [3] came out at 2.4 µg/mL (≈ 7.78 µM).
For `N[C@@H]1CONC1=O` [CYCLOSERINE], the inhibition of growth at 10 µg/mL in test [1] worked out at 71%. Also, in [7], the inhibition of growth at 5 µg/mL was determined as 50%. For the same molecule, the MIC50 in test [3] was determined as 5.1 µg/mL (≈ 50 µM).
As for `C[Si](C)(C)C#Cc1c[nH]c(=O)[nH]c1=O`, the inhibition of growth at 100 µg/mL in test [5] turned out to be 50%. The MIC50 in [3] is 100 µg/mL (≈ 480 µM).
With `NNC(=O)c1ccncc1` [ISONIAZID], the inhibition of growth at 1 µg/mL in test [8] came to 100%. In test [3], the MIC50 was determined as 0.9 µg/mL (≈ 6.56 µM).
Consider `O=c1[nH]c(=O)n([C@@H]2O[C@H](CO)[C@@H](O)[C@H]2O)cc1C#CC1CCCCC1`, for which the “growth inhibition (GI)” value in [4] amounted to 10%. Further, the inhibition of growth at 100 µg/mL in test [5] turned out to be 90%. For the same molecule, in test [9], the inhibition of growth at 25 µg/mL stood at 60%. The MIC50 in test [3] was 19.2 µg/mL (≈ 54.8 µM).
With `CCCCC#Cc1c[nH]c(=O)[nH]c1=O`, the “growth inhibition (GI)” value in test [10] is on record as 0%.
Turning to `CO[C@H]1/C=C/O[C@@]2(C)Oc3c(C)c(O)c4c(O)c(c(/C=N/N5CCN(C)CC5)c(O)c4c3C2=O)NC(=O)/C(C)=C\C=C\[C@H](C)[C@H](O)[C@@H](C)[C@@H](O)[C@@H](C)[C@H](OC(C)=O)[C@@H]1C` [RIFAMPIN], the inhibition of growth at 1 µg/mL in [8] came to 100%. Also, the MIC50 in test [3] came out at 0.8 µg/mL (≈ 0.972 µM).
For the molecule `O=c1[nH]c(=O)n([C@@H]2O[C@H](CO)[C@@H](O)[C@H]2O)cc1C#Cc1ccccc1`, the inhibition of growth at 10 µg/mL in test [1] was determined as 75%. The “growth inhibition (GI)” value in test [4] amounted to 50%; in [2] it was 90%. Also, in test [3], the MIC50 worked out at 2.7 µg/mL (≈ 7.84 µM).
For the molecule `O=c1[nH]cc(C#CC2CC2)c(=O)[nH]1`, in test [11], the “growth inhibition (GI)” value is given as 60%. In addition, the inhibition of growth at 100 µg/mL in [5] turned out to be 80%. In addition, in [3], the MIC50 amounted to 7.8 µg/mL (≈ 44.3 µM).
Take `CC#Cc1c[nH]c(=O)[nH]c1=O`: in test [10], the “growth inhibition (GI)” value amounted to 0%.
For `CCCCCCC#Cc1c[nH]c(=O)[nH]c1=O`, the “growth inhibition (GI)” value in [10] worked out at 0%.
As to `O=c1[nH]cc(C#CC(O)c2ccccc2)c(=O)[nH]1` (stereo not drawn), the inhibition of growth at 10 µg/mL in test [1] came to 80%. In addition, the “growth inhibition (GI)” value amounted to 50% in test [4] and 90% in test [2]. Also, the MIC50 in test [3] stood at 3.1 µg/mL (≈ 12.8 µM).
Regarding `CCC#Cc1c[nH]c(=O)[nH]c1=O`, in test [10], the “growth inhibition (GI)” value turned out to be 0%.
Take `CCCCC#Cc1cn([C@@H]2O[C@H](CO)[C@@H](O)[C@H]2O)c(=O)[nH]c1=O`: in [1], the inhibition of growth at 10 µg/mL was found to be 0%. Further, the inhibition of growth at 100 µg/mL in test [5] amounted to 50%. Moreover, the inhibition of growth at 50 µg/mL in test [6] was found to be 0%. The MIC50 in test [3] came to 50 µg/mL (≈ 154 µM).
In the case of `O=c1[nH]cc(C#CC2CCCCC2)c(=O)[nH]1`, the “growth inhibition (GI)” value was 75% in [11] and 50% in test [4]. Also, the inhibition of growth at 100 µg/mL in [5] was 90%. Also, in test [3], the MIC50 was 2.5 µg/mL (≈ 11.5 µM).
